In ChEMBL document CHEMBL1799966, “Synthesis and anticancer activity of oxindole derived imidazo[1,5-a]pyrazines” (Eur J Med Chem, 2011):
pIC50: −log10 of the molar value.

Experiments:
M14 = assay: Cytotoxicity against human M14 cells; type: functional
In short: (§1)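 NCI 60-cell panel second-stage testing by NCI standard procedures. Compound was dissolved in DMSO and tested at five 10-fold dilutions: 10^-4, 10^-5, 10^-6, 10^-7 and 10^-8 M.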

A549 [1] = assay: Growth inhibition of human A549 cells; type: functional, cell-based
In short: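 MTT reduction assay. Cells were seeded at 1 × 10^4 per well in DMEM with 10% FBS and pre-incubated 24 h at 37 °C under CO2. Compounds were diluted in medium and incubated 24 h. Medium was then removed, MTT (5 mg/mL stock) added for 4 h, formazan dissolved in DMSO, and absorbance read at 540 nm.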

SN12C = assay: Cytotoxicity against human SN12C cells; type: functional
In short: (§2)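 NCI 60-cell-line panel protocol. Primary screen used a single 10^-5 M concentration with 48 h incubation, and percent growth was read against untreated cells by sulforhodamine B protein staining. The five-dose follow-up used a DMSO solution at five 10-fold dilutions from 10^-4 to 10^-8 M.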

SNB-75 [2] = assay: Cytotoxicity against human SNB75 cells; type: functional; in short: as §2
U-251 = assay: Cytotoxicity against human U251 cells; type: functional; in short: as §2
A549 [3] = assay: Induction of apoptosis in human A549 cells assessed as late apoptotic cells at 6.5 uM after 24 hrs using Annexin V-FITC and PI staining by flow cytometry (reference value: 85.7 %); type: functional
A549 [4] = assay: Induction of cell cycle arrest in human A549 cells assessed as accumulation at G2/M phase at 6.5 uM after 24 hrs by propidium iodide staining-based FACS analysis (reference value: 20.92 %); type: functional
In short: (§3)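 A549 cells (1 × 10^6) in six-well plates received 6.5 µM (final) for 24 h or 48 h. Floating and adherent cells were fixed in 70% ethanol, washed in PBS, then stained for 20 min with 50 µg/mL propidium iodide in hypotonic citrate/Triton X-100 buffer with DNase-free RNase A. Cells were analysed by FACS.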

Malme-3M = assay: Cytotoxicity against human MALME-3M cells; type: functional; in short: as §1
RXF 393 = assay: Cytotoxicity against human RXF393 cells; type: functional; in short: as §1
A549 [5] = assay: Induction of cell cycle arrest in human A549 cells assessed as accumulation at S phase at 6.5 uM after 24 hrs by propidium iodide staining-based FACS analysis (reference value: 19.21 %); type: functional; in short: as §3
TK-10 = assay: Cytotoxicity against human TK10 cells; type: functional; in short: as §2
K562 = assay: Cytotoxicity against human K562 cells; type: functional; in short: as §1
786-0 = assay: Cytotoxicity against human 786-0 cells; type: functional; in short: as §1
COLO 205 = assay: Cytotoxicity against human COLO205 cells; type: functional; in short: as §1
SK-MEL-5 = assay: Cytotoxicity against human SK-MEL-5 cells; type: functional; in short: as §2
SNB-75 [6] = assay: Anticancer activity against human SNB75 cells assessed as mean cell growth at 10^-5 M after 48 hrs by SRB assay; type: functional
In short: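 NCI-60 primary screen run to the US NCI protocol. Compound added at a single concentration of 10^-5 M and cultures incubated 48 h. The end point was sulforhodamine B (SRB) protein staining, reported as percent growth of treated cells relative to untreated control cells.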

T47D = assay: Cytotoxicity against human T47D cells; type: functional; in short: as §2
UACC-257 = assay: Cytotoxicity against human UACC257 cells; type: functional; in short: as §2
MDA-MB-231 = assay: Cytotoxicity against human MDA-MB-231 cells; type: functional; in short: as §1
SNB-19 = assay: Cytotoxicity against human SNB19 cells; type: functional; in short: as §2
A549 [7] = assay: Induction of cell cycle arrest in human A549 cells assessed as accumulation at sub G1 phase at 6.5 uM after 24 hrs by propidium iodide staining-based FACS analysis (reference value: 1.02 %); type: functional; in short: as §3
HEK293 = assay: Cytotoxicity against human HEK293 cells after 48 hrs by MTT assay; type: cell-based; settings: hek293, 48 h
In short: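 HEK-293 cells were seeded at 1 × 10^4 cells/well in DMEM with 10% FBS and held 24 h at 37 °C under CO2. Compound diluted in culture medium was added for 48 h. MTT (5 mg/mL stock) was then added for 4 h, formazan dissolved in DMSO, and absorbance read at 540 nm.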

NCI-H23 = assay: Cytotoxicity against human NCI-H23 cells; type: functional; in short: as §1
HOP-62 = assay: Cytotoxicity against human HOP62 cells; type: functional; in short: as §1
LOX IMVI = assay: Cytotoxicity against human LOXIMVI cells; type: functional; in short: as §1
EKVX = assay: Cytotoxicity against human EKVX cells; type: functional; in short: as §1
SW-620 = assay: Cytotoxicity against human SW620 cells; type: functional; in short: as §2
SK-MEL-28 = assay: Cytotoxicity against human SK-MEL-28 cells; type: functional; in short: as §2
UACC-62 = assay: Cytotoxicity against human UACC62 cells; type: functional; in short: as §2
MCF7 = assay: Cytotoxicity against human MCF7 cells; type: functional; in short: as §1
DU-145 = assay: Cytotoxicity against human DU145 cells; type: functional; in short: as §1

O=C1Nc2ccccc2/C1=C\c1nc(-c2ccccc2F)n2ccccc12
GI50 (M14): 5.65 µM
pIC50 (A549 [1]): 5.19
GI50 (SN12C): 4.32 µM
GI50 (SNB-75 [2]): 1.79 µM
GI50 (U-251): 2.57 µM
Activity (A549 [3]): 7.2%
Activity (A549 [4]): 17.46%
GI50 (Malme-3M): 3.07 µM
GI50 (RXF 393): 3.41 µM
Activity (A549 [5]): 13.51%
GI50 (TK-10): 4.05 µM
GI50 (K562): 6.35 µM
GI50 (786-0): 3.44 µM
GI50 (COLO 205): 4.08 µM
GI50 (SK-MEL-5): 2.8 µM
Activity (SNB-75 [6]): 18.49%
GI50 (T47D): 2.36 µM
GI50 (UACC-257): 5.2 µM
GI50 (MDA-MB-231): 2.27 µM
GI50 (SNB-19): 4.7 µM
Activity (A549 [7]): 1.19%
Activity (HEK293): Non-toxic
GI50 (NCI-H23): 4.55 µM
GI50 (HOP-62): 2.37 µM
GI50 (LOX IMVI): 4.15 µM
GI50 (EKVX): 10.6 µM
GI50 (SW-620): 3.97 µM
GI50 (SK-MEL-28): 3.71 µM
GI50 (UACC-62): 6.32 µM
GI50 (MCF7): 2.1 µM
GI50 (DU-145): 3.26 µM
